Key:
Assay type in all cases: functional
Fusarium graminearum = assay: Antifungal activity against Fusarium graminearum assessed as inhibition of mycelium growth at 50 mg/L at 26 degC measured after 72 hr
How it was run: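 Mycelium growth test on agar plates: 1 mL test solution (50 mg/L) mixed with 9 mL agar medium; sterile water in place of test solution for controls. 4 mm inocula cut from margins of actively growing colonies, placed at plate centre, incubated at 26 °C; mycelium diameter measured over 72 h. Inhibition % from mean hyphal diameter against control. Triplicate.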

[1] = tested on: Botryosphaeria berengeriana; assay: Antifungal activity against Botryosphaeria berengeriana assessed as inhibition of mycelium growth at 50 mg/L at 26 degC measured after 72 hr
How it was run: (§1)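 Mycelium growth assay on agar. 1 mL test solution (50 mg/L) was poured into a 9 cm plate with 9 mL agar medium. Controls used sterile water in its place. A 4 mm plug from the margin of an actively growing colony was placed in the centre and incubated at 26 °C. Hyphal diameter was measured over 72 h, in triplicate. Inhibition % = (control diameter − treated diameter)/control diameter.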

Alternaria solani = assay: Antifungal activity against Alternaria solani assessed as inhibition of mycelium growth at 50 mg/L at 26 degC measured after 72 hr; how it was run: as §1
Brassica napus [2] = assay: Herbicidal activity against rape Brassica napus (oilseed rape) assessed as herbicidal damage at 1.5 kg/ha measured after postemergence treatment; details: post-emergence
How it was run: (§2)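 Seeds were sown in 6 cm boxes of artificial mixed soil, covered with plastic film until emergence, and grown in a greenhouse. Sprays were applied right after sowing (preemergence) or after the first true leaf expanded (postemergence). Controls received the same amount of water/DMF/Tween 20. Above-ground fresh weight was taken 10 days after treatment, in triplicate, as % damage versus control.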

Medicago sativa [3] = assay: Herbicidal activity against Medicago sativa (alfalfa) assessed as herbicidal damage at 1.5 kg/ha measured after postemergence treatment; details: post-emergence; how it was run: as §2
Brassica napus [4] = assay: Herbicidal activity against rape Brassica napus (oilseed rape) assessed as herbicidal damage at 1.5 kg/ha measured after preemergence treatment; details: pre-emergence; how it was run: as §2
Mycosphaerella arachidis = assay: Antifungal activity against Mycosphaerella arachidis assessed as inhibition of mycelium growth at 50 mg/L at 26 degC measured after 72 hr; how it was run: as §1
Digitaria sanguinalis [5] = assay: Herbicidal activity against hairy crabgrass Digitaria sanguinalis (hairy crabgrass) assessed as herbicidal damage at 1.5 kg/ha measured after preemergence treatment; details: pre-emergence; how it was run: as §2
Cucumis sativus = assay: Plant growth regulatory activity in Cucumis sativus (cucumber) seed assessed as number of root at 10 mg/L at 26 degC measured after 5 days
How it was run: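 Cucumber seeds were incubated at 26 °C in the dark for 72 h, then 10 cotyledons were excised and treated. Incubation continued at 26 °C in the dark for 5 days. Roots were counted, with water-only controls, in triplicate.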

Digitaria sanguinalis [6] = assay: Herbicidal activity against hairy crabgrass Digitaria sanguinalis (hairy crabgrass) assessed as herbicidal damage at 1.5 kg/ha measured after postemergence treatment; details: post-emergence; how it was run: as §2
Amaranthus retroflexus [7] = assay: Herbicidal activity against Amaranthus retroflexus assessed as herbicidal damage at 1.5 kg/ha measured after preemergence treatment; details: pre-emergence; how it was run: as §2
Medicago sativa [8] = assay: Herbicidal activity against Medicago sativa (alfalfa) assessed as herbicidal damage at 1.5 kg/ha measured after preemergence treatment; details: pre-emergence; how it was run: as §2
Cladosporium cucumerinum = assay: Antifungal activity against Cladosporium cucumerinum assessed as inhibition of mycelium growth at 50 mg/L at 26 degC measured after 72 hr; how it was run: as §1
Amaranthus retroflexus [9] = assay: Herbicidal activity against Amaranthus retroflexus assessed as herbicidal damage at 1.5 kg/ha measured after postemergence treatment; details: post-emergence; how it was run: as §2
Tobacco mosaic virus = assay: Antiviral activity against Tobacco mosaic virus (TMV) inoculated in fresh tobacco leaf at 100 mg/L by half-leaf method
How it was run: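 Half-leaf method on tobacco leaves at the 5-6 growth stage. Leaves were inoculated with TMV by juice-leaf rubbing at 5.88 × 10-2 µg/mL and cut along the main vein. One half was immersed in test solution and the other in double distilled water for 20 min, then cultured at 25 °C for 72 h, in triplicate. Inhibition = 100(CK − A)/CK, from average lesion counts.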

Row | SMILES | inhibition at 50 µg/mL (Fusarium graminearum) | inhibition at 50 µg/mL [1] | inhibition at 50 µg/mL (Alternaria solani) | inhibition at 1500 g/ha (Brassica napus [2]) | inhibition at 1500 g/ha (Medicago sativa [3]) | inhibition at 1500 g/ha (Brassica napus [4]) | inhibition at 50 µg/mL (Mycosphaerella arachidis) | inhibition at 1500 g/ha (Digitaria sanguinalis [5]) | Activity (Cucumis sativus) | inhibition at 1500 g/ha (Digitaria sanguinalis [6]) | inhibition at 1500 g/ha (Amaranthus retroflexus [7]) | inhibition at 1500 g/ha (Medicago sativa [8]) | inhibition at 50 µg/mL (Cladosporium cucumerinum) | inhibition at 1500 g/ha (Amaranthus retroflexus [9]) | Activity (Tobacco mosaic virus)
1 | CCOCCOC(=O)/C(C#N)=C(/C)NCc1ccco1 | 46.7% | 22.7% | 0% | 20.1% | 5.4% | 8.5% | 44.6% | 42.1% | -0.6% | 17.2% | 3.2% | 12% | 21.1% | 32.3% | 
2 | CCOCCOC(=O)/C(C#N)=C(\NCC1CCOC1)C(C)C (stereo unspecified) | 0% | 9.1% | 0% | 88.2% | 41.3% | 0% | 17.9% | 0% | 14.4% | 57.6% | 12.6% | 2.3% | 5.3% | 37.8% | 4.9%
3 | CCOCCOC(=O)/C(C#N)=C(/NCC1CCOC1)SC (stereo unspecified) | 0% | 27.3% | 21.4% | 50.5% | 4.2% | 0% | 25% | 5.7% | -9.6% | 0% | 22.1% | 0% | 21.1% | 43.3% | 
4 | CCOCCOC(=O)/C(C#N)=C(/NCC1CCCO1)SC (stereo unspecified) | 40% | 4.5% | 0% | 47.5% | 23.4% | 0% | 17.9% | 35.7% | -0.6% | 0% | 9.5% | 21.8% | 34.2% | 37.8% | 
5 | CCOCCOC(=O)/C(C#N)=C(/NCc1ccco1)SC | 36.7% | 22.7% | 25% | 22.9% | 18.6% | 20.7% | 16.1% | 37.8% | 14.4% | 13.1% | 10.5% | 0% | 15.8% | 30.2% | 
6 | CCOCCOC(=O)/C(C#N)=C(/NCc1ccc(Cl)nc1)SC | 6.7% | 22.7% | 7.1% | 100% | 41.3% | 68.9% | 21.4% | 18.6% | -3.6% | 89.9% | 13.7% | 1.5% | 0% | 100% | 18.3%
7 | CCOCCOC(=O)/C(C#N)=C(/CC)NCC1CCOC1 (stereo unspecified) | 20% | 9.1% | 17.9% | 68% | 25.7% | 34.1% | 39.3% | 0% | 41.5% | 11.1% | 4.2% | 6% | 7.9% | 51.6% | 7.2%
